Data set [1] is described as follows: Selectivity index, ratio of CC50 for human MT-2 cells to IC50 for HIV1 IIIB.
A short description of data set [2]: Cytotoxicity against human PM1 cells expressing CCR5 by MTT assay. Type of data set: cell-based. In a few lines:
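Mock-infected PM1/CCR5 cells were exposed to compound, with viability read by MTT. CC50 is the concentration that reduces viability by 50%. Values are means with standard deviation from at least three independent experiments.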
A general note: Formazan colour is commonly taken as a measure of viable cells.

The subject of data set [3] is Human immunodeficiency virus 1. In words: Antiviral activity against HIV1 3B infected in human PM1 cells expressing CCR5 assessed as protection against virus-induced cytopathogenicity by MTT assay. The class given is functional, organism-based. The conditions noted are these: Human immunodeficiency virus 1, 3B. In a few lines: (§1)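 Cells were PM1/CCR5 infected with HIV-1, with viability read by MTT. IC50 is the compound concentration giving 50% protection against virus-induced cytopathogenicity. Values are means with standard deviation from at least three independent experiments.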
Background: Protection from cytopathic effect is a common read-out in antiviral testing.

Data set [4] relates to Human immunodeficiency virus 1. In words: Antiviral activity against HIV1 isolate 89.6 infected in human PM1 cells expressing CCR5 assessed as protection against virus-induced cytopathogenicity by MTT assay. The class given is functional, organism-based. To be noted: Human immunodeficiency virus 1, isolate 89.6, PM1. Summed up: as §1
A further data set has as its system PM1. In words: Inhibition of CD4-induced monoclonal antibody 4C11 binding to HIV1 JR-FL infected in human PM1 cells expressing CCR5 at 100 uM after 15 mins by FACS analysis (reference value: 27.60).
For data set [5], the system named is Human immunodeficiency virus 1. In words: Antiviral activity against HIV1 MTA infected in human PM1 cells expressing CCR5 assessed as protection against virus-induced cytopathogenicity by MTT assay. The class given is functional, organism-based. To be noted: Human immunodeficiency virus 1, MTA. Summed up: as §1
For data set [6], the system named is Human immunodeficiency virus 1. The experiment in a line: Antiviral activity against HIV1 MNA infected in human PM1 cells expressing CCR5 assessed as protection against virus-induced cytopathogenicity by MTT assay. To be noted: Human immunodeficiency virus 1, MNA. Type of data set: functional, organism-based. In a few lines: as §1
Data set [7] has as its system Human immunodeficiency virus 1. In words: Antiviral activity against HIV1 3B infected in human MT2 cells assessed as protection against virus-induced cytopathogenicity by MTT assay. The class given is functional, organism-based.
Data set [8] can be described thus: Selectivity index, ratio of CC50 for human PM1 cells expressing CCR5 to IC50 for HIV1 MNA. Type of data set: functional.
For data set [9], the target named is C-X-C chemokine receptor type 4 (Homo sapiens, UniProt P61073). In words: Displacement of [125I]-SDF-1-alpha from CXCR4 expressed in CHO cells. The class given is cell-based. On the technique in general: In a radioligand displacement assay an active substance lowers the binding of a labelled ligand.
Sequence of C-X-C chemokine receptor type 4 (P61073 whole entry): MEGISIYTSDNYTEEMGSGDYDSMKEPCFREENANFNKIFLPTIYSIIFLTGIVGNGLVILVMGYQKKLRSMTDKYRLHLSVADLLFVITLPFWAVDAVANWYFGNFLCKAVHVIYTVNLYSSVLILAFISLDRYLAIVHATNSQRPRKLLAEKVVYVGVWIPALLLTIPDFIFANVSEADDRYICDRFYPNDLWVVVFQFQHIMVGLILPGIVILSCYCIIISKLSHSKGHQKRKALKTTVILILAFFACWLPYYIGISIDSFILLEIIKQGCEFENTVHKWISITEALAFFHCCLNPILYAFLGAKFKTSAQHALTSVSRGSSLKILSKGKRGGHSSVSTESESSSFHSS
Data set [10] in a line: Cytotoxicity against human MT2 cells by MTT assay. The class given is cell-based.
Where [11] appears, read: Human immunodeficiency virus 1, 3B, MT2.

pEC50, pIC50: −log10 of the molar value.

The term CC50 denotes the concentration at which the toxic effect on the cells reaches its halfway point. The low end stands for greater toxicity to the cells, the high end for lower toxicity to the cells. As usually defined, the pIC50 is −log10 of the IC50, conventionally taken in molar units. As usually defined, the pEC50 is −log10 of the EC50, conventionally taken in molar units. Low values mean a large EC50, high ones a small EC50.

In the case of `N=C(N)NCCC[C@H](NC(=O)[C@@H]1CSSC[C@H](NC(=O)[C@H](Cc2ccc3ccccc3c2)NC(=O)[C@H](CCCNC(=N)N)NC(=O)[C@H](CCCNC(=N)N)NC(=O)c2ccc(F)cc2)C(=O)N[C@@H](Cc2ccc(O)cc2)C(=O)N[C@@H](CCCNC(N)=O)C(=O)N[C@@H](CCCNC(=N)N)C(=O)N[C@H](CCCCNC(=O)CCC(=O)NCCCCCCCCN2CCC(NC(=O)C(=O)Nc3ccc(Cl)cc3)CC2)C(=O)N2CCC[C@H]2C(=O)N[C@@H](Cc2ccc(O)cc2)C(=O)N[C@@H](CCCNC(=N)N)C(=O)N[C@@H](CCCNC(N)=O)C(=O)N1)C(N)=O` [listing 1 of 2 here], in data set [1], the “Selectivity Index” value stood at 244.
For the compound `CN1CCC(NC(=O)C(=O)Nc2ccc(Cl)cc2)CC1`, the CC50 in [2] is > 300 µM. For the same compound, the values for the pIC50 in data set [3] and in data set [4] were 4.17 and < 4.00, respectively. The compound also displayed an RFU with PM1 of 33.6.
In the case of `CC(C)CN1CCC(NC(=O)C(=O)Nc2ccc(Cl)cc2)CC1`, in data set [2], the CC50 is > 300 µM. Besides, the pIC50 in [3] is < 4.00; in data set [5], 4.55. For the same compound, the RFU in the data set on PM1 is 15.1.
On to `CC1(C)CC(NC(=O)C(=O)Nc2ccc(Cl)cc2)CC(C)(C)N1`, for which the pIC50 in data set [6] is 4.92; in [3], 5.10; in data set [4], 5.00; in data set [7] (setting [11]) it was 5.68. Also, in data set [2], the CC50 worked out at 110 µM. In addition, the “Selectivity Index” value in [8] turned out to be 19.2. For the same compound, in the data set on PM1, the RFU was 18.4.
Consider `NC(=O)NCCC[C@@H]1NC(=O)[C@H](CCCN=C(N)N)NC(=O)[C@H](Cc2ccc(O)cc2)NC(=O)[C@@H]2CCCN2C(=O)[C@@H](CCCCNC(=O)CCC(=O)NCCCCCCN2CCC(NC(=O)C(=O)Nc3ccc(Cl)cc3)CC2)NC(=O)[C@H](CCCN=C(N)N)NC(=O)[C@H](CCCNC(N)=O)NC(=O)[C@H](Cc2ccc(O)cc2)NC(=O)[C@@H](NC(=O)[C@H](Cc2ccc3ccccc3c2)NC(=O)[C@H](CCCN=C(N)N)NC(=O)[C@H](CCCN=C(N)N)NC(=O)c2ccc(F)cc2)CSSC[C@@H](C(=O)N[C@@H](CCCN=C(N)N)C(N)=O)NC1=O` [listing 1 of 2 here], for which, in data set [1], the “Selectivity Index” value was determined as 219.
The compound `N=C(N)NCCC[C@H](NC(=O)[C@@H]1CSSC[C@H](NC(=O)[C@H](Cc2ccc3ccccc3c2)NC(=O)[C@H](CCCNC(=N)N)NC(=O)[C@H](CCCNC(=N)N)NC(=O)c2ccc(F)cc2)C(=O)N[C@@H](Cc2ccc(O)cc2)C(=O)N[C@@H](CCCNC(N)=O)C(=O)N[C@@H](CCCNC(=N)N)C(=O)N[C@H](CCCCNC(=O)CCC(=O)NCCCCN2CCC(NC(=O)C(=O)Nc3ccc(Cl)cc3)CC2)C(=O)N2CCC[C@H]2C(=O)N[C@@H](Cc2ccc(O)cc2)C(=O)N[C@@H](CCCNC(=N)N)C(=O)N[C@@H](CCCNC(N)=O)C(=O)N1)C(N)=O` [listing 1 of 2 here] had a negative-log EC50 (pEC50) in [9] of 8.36. The pIC50 in [7] (setting [11]) is 7.29. Also, in data set [10], it took 8.6 µM to reach half-maximal cytotoxicity (CC50).
For `Cc1ccc(NC(=O)C(=O)NC2CCNCC2)cc1`, the pIC50 in data set [6] was 4.70. In data set [2], this compound displayed a CC50 of 190 µM. Further, the RFU in the data set with PM1 is 46.
As for `N=C(N)NCCC[C@H](NC(=O)[C@@H]1CSSC[C@H](NC(=O)[C@H](Cc2ccc3ccccc3c2)NC(=O)[C@H](CCCNC(=N)N)NC(=O)[C@H](CCCNC(=N)N)NC(=O)c2ccc(F)cc2)C(=O)N[C@@H](Cc2ccc(O)cc2)C(=O)N[C@@H](CCCNC(N)=O)C(=O)N[C@@H](CCCNC(=N)N)C(=O)N[C@H](CCCCNC(=O)CCC(=O)NCCCCN2CCC(NC(=O)C(=O)Nc3ccc(Cl)cc3)CC2)C(=O)N2CCC[C@H]2C(=O)N[C@@H](Cc2ccc(O)cc2)C(=O)N[C@@H](CCCNC(=N)N)C(=O)N[C@@H](CCCNC(N)=O)C(=O)N1)C(N)=O` [listing 2 of 2 here], the “Selectivity Index” value in data set [1] is recorded as 169.
As for `O=C(Nc1ccc(Cl)cc1)C(=O)NC1CCNCC1`, in data set [6], the pIC50 was 5.10. In data set [2], this compound displayed a CC50 of 100 µM. In the data set on PM1, this compound yielded an RFU of 49.9.
`CC1(C)CC(NC(=O)C(=O)Nc2ccc(Br)cc2)CC(C)(C)N1` yielded a 50% cytotoxic concentration (CC50) in data set [2] of 93 µM.
Take `O=C(O)CCC(=O)N1CCC(NC(=O)C(=O)Nc2ccc(Cl)cc2)CC1`: the 50% cytotoxic concentration (CC50) in data set [2] is > 300 µM. The negative logarithm of the IC50 (pIC50) in [3] and in data set [4] was < 4.00 throughout. The RFU with PM1 turned out to be 26.1.
`Cc1cn([C@H]2C[C@H](N=[N+]=[N-])[C@@H](CO)O2)c(=O)[nH]c1=O` [ZIDOVUDINE]: the pIC50 in data set [7] (setting [11]) is 7.31.
Compound `NC(=O)NCCC[C@@H]1NC(=O)[C@H](CCCN=C(N)N)NC(=O)[C@H](Cc2ccc(O)cc2)NC(=O)[C@@H]2CCCN2C(=O)[C@@H](CCCCNC(=O)CCC(=O)NCCCCCCN2CCC(NC(=O)C(=O)Nc3ccc(Cl)cc3)CC2)NC(=O)[C@H](CCCN=C(N)N)NC(=O)[C@H](CCCNC(N)=O)NC(=O)[C@H](Cc2ccc(O)cc2)NC(=O)[C@@H](NC(=O)[C@H](Cc2ccc3ccccc3c2)NC(=O)[C@H](CCCN=C(N)N)NC(=O)[C@H](CCCN=C(N)N)NC(=O)c2ccc(F)cc2)CSSC[C@@H](C(=O)N[C@@H](CCCN=C(N)N)C(N)=O)NC1=O` [listing 2 of 2 here] had a pEC50 in data set [9] of 7.73. The pIC50 in data set [7] (setting [11]) was 7.44. The half-maximal cytotoxic concentration (CC50) in [10] is 8 µM.
Turning to `O=C(Nc1ccc(Br)cc1)C(=O)NC1CCNCC1`, the pIC50 in [6] is 5.22. The compound further had a CC50 in data set [2] of 50 µM. In the data set on PM1, the RFU is 52.3.
In data set [2], `O=C(O)CN1CCC(NC(=O)C(=O)Nc2ccc(Cl)cc2)CC1` registered a CC50 of 260 µM. In addition, the negative logarithm of the IC50 (pIC50) in [3] is < 4.00. In the data set with PM1, this compound came in with an RFU of 11.9.
For `CC(=O)N1CCC(NC(=O)C(=O)Nc2ccc(Cl)cc2)CC1`, in [2], the CC50 is > 300 µM. Also, the pIC50 in data set [3] and in data set [4] was < 4.00 each time. Further, the RFU with PM1 was determined as 29.1.
`Cc1ccc(NC(=O)C(=O)NC2CC(C)(C)NC(C)(C)C2)cc1`: the pIC50 in data set [6] is 4.82. Further, in data set [2], the cytotoxic concentration (CC50) was found to be 210 µM. The same compound registered an RFU in the data set on PM1 of 8.66.
In data set [9], `N=C(N)NCCC[C@H](NC(=O)[C@@H]1CSSC[C@H](NC(=O)[C@H](Cc2ccc3ccccc3c2)NC(=O)[C@H](CCCNC(=N)N)NC(=O)[C@H](CCCNC(=N)N)NC(=O)c2ccc(F)cc2)C(=O)N[C@@H](Cc2ccc(O)cc2)C(=O)N[C@@H](CCCNC(N)=O)C(=O)N[C@@H](CCCNC(=N)N)C(=O)N[C@H](CCCCNC(=O)CCC(=O)NCCCCCCCCN2CCC(NC(=O)C(=O)Nc3ccc(Cl)cc3)CC2)C(=O)N2CCC[C@H]2C(=O)N[C@@H](Cc2ccc(O)cc2)C(=O)N[C@@H](CCCNC(=N)N)C(=O)N[C@@H](CCCNC(N)=O)C(=O)N1)C(N)=O` [listing 2 of 2 here] gave a pEC50 of 8.15. Besides, the pIC50 in [7] (mt2) is 7.45. In data set [10], this compound gave a CC50 of 8.6 µM.
In [2], `CC(C)C(=O)N1CCC(NC(=O)C(=O)Nc2ccc(Cl)cc2)CC1` registered a CC50 of 45 µM. For the same compound, the pIC50 in data set [3] is < 4.00. In the data set on PM1, this compound showed an RFU of 8.27.

For the origin of these results see ChEMBL document CHEMBL1255517, “CD4 mimics targeting the HIV entry mechanism and their hybrid molecules with a CXCR4 antagonist” (Bioorg Med Chem Lett, 2010).
